Measurements reported in ChEMBL document CHEMBL1124112, “Indoline analogues of idazoxan: potent alpha 2-antagonists and alpha 1-agonists” (J Med Chem, 1988).

Experiments:
Rattus norvegicus [1] = test: In vivo antagonist dose producing two fold shift of cirazoline in pithed rats. (postjunctional); AG- agonist; format: functional, organism-based; conditions: filed as agonist
Procedure, shortened: (§1)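 Pithed rats, iv. Antagonist given before a cumulative dose-response curve to cirazoline on diastolic blood pressure. DR2 is the antagonist dose (μg/kg) giving a twofold rightward shift. Separate groups of rats (n = 4-6).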

[2] = target: T1, Adrenergic receptor alpha-2 (Rattus norvegicus) (UniProt P22086+P19328+P22909); test: Antagonist potency towards alpha-2 adrenergic receptor determined as the dose required to produce a two fold shift of the dose-response curve to UK-14304 on the twitch response of the vas deferens (in vitro);AG- agonist; format: functional, tissue-based; conditions: filed as agonist
T1 sequence (P19328 whole entry, looked up): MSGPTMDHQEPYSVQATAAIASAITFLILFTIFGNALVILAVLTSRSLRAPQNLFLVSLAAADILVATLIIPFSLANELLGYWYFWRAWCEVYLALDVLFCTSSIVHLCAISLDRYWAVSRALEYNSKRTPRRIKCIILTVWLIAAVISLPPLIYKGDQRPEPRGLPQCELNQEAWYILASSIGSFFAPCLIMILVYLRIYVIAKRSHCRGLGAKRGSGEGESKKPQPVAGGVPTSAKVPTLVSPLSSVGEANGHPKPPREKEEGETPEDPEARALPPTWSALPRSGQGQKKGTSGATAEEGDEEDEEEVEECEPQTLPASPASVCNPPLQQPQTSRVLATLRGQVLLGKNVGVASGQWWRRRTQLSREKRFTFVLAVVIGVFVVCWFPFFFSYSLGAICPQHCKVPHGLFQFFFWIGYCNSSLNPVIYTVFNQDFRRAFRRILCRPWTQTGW
T1 sequence (P22086 whole entry, looked up): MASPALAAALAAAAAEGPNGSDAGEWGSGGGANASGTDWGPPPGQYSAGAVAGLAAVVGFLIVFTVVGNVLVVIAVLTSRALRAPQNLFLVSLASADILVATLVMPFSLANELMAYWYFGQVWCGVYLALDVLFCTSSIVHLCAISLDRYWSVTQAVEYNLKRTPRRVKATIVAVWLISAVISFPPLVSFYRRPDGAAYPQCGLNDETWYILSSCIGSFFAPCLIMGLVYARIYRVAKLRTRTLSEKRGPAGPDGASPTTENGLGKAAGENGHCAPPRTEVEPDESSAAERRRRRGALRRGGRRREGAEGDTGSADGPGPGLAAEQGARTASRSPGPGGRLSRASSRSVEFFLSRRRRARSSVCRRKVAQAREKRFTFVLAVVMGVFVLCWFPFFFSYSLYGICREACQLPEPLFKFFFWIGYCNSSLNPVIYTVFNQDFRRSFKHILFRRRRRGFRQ
T1 sequence (P22909 whole entry, looked up): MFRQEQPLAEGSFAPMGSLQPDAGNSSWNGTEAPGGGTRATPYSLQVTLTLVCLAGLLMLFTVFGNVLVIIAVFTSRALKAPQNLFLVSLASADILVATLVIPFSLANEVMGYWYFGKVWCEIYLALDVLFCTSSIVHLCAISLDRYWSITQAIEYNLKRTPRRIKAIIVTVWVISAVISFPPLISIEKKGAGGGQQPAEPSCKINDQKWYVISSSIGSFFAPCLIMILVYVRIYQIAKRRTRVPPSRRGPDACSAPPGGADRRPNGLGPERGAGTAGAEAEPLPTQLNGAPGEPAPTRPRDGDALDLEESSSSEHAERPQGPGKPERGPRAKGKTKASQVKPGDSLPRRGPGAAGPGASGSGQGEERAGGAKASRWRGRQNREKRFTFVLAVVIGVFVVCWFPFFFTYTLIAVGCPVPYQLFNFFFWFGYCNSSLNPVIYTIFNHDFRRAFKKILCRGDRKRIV

Rattus norvegicus [3] = test: In vivo dose required to inhibit vas deferens contraction by 25% after pretreatment with prazosin in pithed rats. (prejunctional); format: functional
Procedure, shortened: (§2)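 Pithed rats pretreated with prazosin (1 mg/kg). Compound given iv in cumulative doses. ED25 is the dose (μg/kg) inhibiting vas deferens contraction by 25%. Separate groups of rats (n = 4-6).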

Rattus norvegicus [4] = test: In vivo ED40 is the raising diastolic blood pressure by 40 mm Hg in pithed rats. (postjunctional); format: functional; conditions: Artery
Procedure, shortened: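 Pithed rats, compound given iv in cumulative doses. ED40 is the dose (μg/kg) raising diastolic blood pressure by 40 mmHg. Separate groups of rats (n = 4-6).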

[5] = tested on: Adrenergic receptor alpha-2 (Rattus norvegicus); test: Agonism at alpha-2 adrenergic receptor, determined as dose required to produce a two fold shift of the cumulative dose-response curve to UK-14304 on the twitch response in rat vas deferens.
[6] = target: Adrenergic receptor alpha-1 (Rattus norvegicus) (UniProt P15823+P23944+P43140); test: Agonism at alpha-1 adrenergic receptor, determined as the dose required to produce a two fold shift of the cirazoline on diastolic blood pressure.; format: functional, tissue-based; conditions: Artery
Rattus norvegicus [7] = test: In vivo dose required to inhibit vas deferens contraction by 25% after pretreatment with prazosin in pithed rats. (prejunctional); ant- antagonist; format: functional, organism-based; conditions: filed as antagonist; procedure, shortened: as §2
[8] = target: T1, Adrenergic receptor alpha-2 (Rattus norvegicus); test: Antagonism at alpha-2 adrenergic receptor, determined as dose required to produce a two fold shift of the dose-response curve to UK-14304 on the twitch response in rat vas deferens; format: functional, tissue-based
Procedure, shortened: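 Pithed rats, iv. Antagonist given before a cumulative dose-response curve to UK-14,304 on the vas deferens twitch response. DR2 is the antagonist dose (μg/kg) giving a twofold shift of the curve. Separate groups of rats (n = 4-6).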

Rattus norvegicus [9] = test: In vivo antagonist dose producing two fold shift of UK-14,304 in pithed rats. (prejunctional)
[10] = tested on: Adrenergic receptor alpha-1 (Rattus norvegicus); test: […] towards alpha-1 adrenergic receptor determined as the dose required to produce a two fold shift of the cirazoline on diastolic blood pressure (in vitro); conditions: Artery
Rattus norvegicus [11] = test: In vivo antagonist dose producing two fold shift of cirazoline in pithed rats. (postjunctional);AG- agonist; format: functional, organism-based; conditions: filed as agonist; procedure, shortened: as §1

CN1c2c(Cl)cccc2CC1C1=NCCN1 (stereo not drawn) was tested, and the ED40 (Rattus norvegicus [1]) was “Agonist”, the Prejunctional antagonist potency [2] was “Agonist” and the ED25 (Rattus norvegicus [3]) was 2.2 µg/kg. The ED40 (Rattus norvegicus [4]) was 1.4 µg/kg, the Prejunctional agonist potency [5] was 0.3 and the Postjunctional agonist potency [6] was 3.5.
Work on CNC[C@H](O)c1cccc(O)c1 [PHENYLEPHRINE] yielded an ED40 (Rattus norvegicus [4]) of 0.9 µg/kg.
For CN1c2cccc(Br)c2CC1C1=NCCN1 (stereo not drawn), the Prejunctional antagonist potency [2] was “Agonist”, the ED25 (Rattus norvegicus [3]) was 1.1 µg/kg and the ED40 (Rattus norvegicus [4]) was 0.3 µg/kg. The Prejunctional agonist potency [5] was 0.34 and the Postjunctional agonist potency [6] was 3.4.
With CN1c2ccc(Cl)cc2CC1C1=NCCN1 (stereo not drawn) the ED25 (Rattus norvegicus [7]) was “Antagonist”, the ED40 (Rattus norvegicus [1]) was “Agonist” and the ED40 (Rattus norvegicus [4]) was 14.3 µg/kg. It also gave a Prejunctional agonist potency [5] of 0, a Prejunctional antagonist potency [8] of 6.8 and a DR2 (Rattus norvegicus [9]) of 0.0127 mg/kg. The Postjunctional agonist potency [6] was 2.
For c1ccc2c(c1)CC(C1=NCCN1)O2 (stereo not drawn), the Postjunctional antagonist potency [10] was 0.16, the Prejunctional agonist potency [5] was 0 and the Prejunctional antagonist potency [8] was 1.7. The Postjunctional agonist potency [6] was 0.01.
For COc1cccc2c1N(C)C(C1=NCCN1)C2 (stereo not drawn), the Prejunctional antagonist potency [2] was “Agonist”, the Prejunctional agonist potency [5] was 0.4 and the Postjunctional agonist potency [6] was 8.
c1ccc2c(c1)CC(C1=NCCN1)C2 was tested, and the Postjunctional antagonist potency [10] was 0.8, the Prejunctional agonist potency [5] was 0 and the Prejunctional antagonist potency [8] was 0.4. It also gave a Postjunctional agonist potency [6] of 0.
With Nc1cc(Cl)c(N=C2NCCN2)c(Cl)c1 [APRACLONIDINE] the ED25 (Rattus norvegicus [3]) was 0.4 µg/kg and the ED40 (Rattus norvegicus [4]) was 0.7 µg/kg.
In the case of CN1c2cccc(F)c2CC1C1=NCCN1 (stereo not drawn), the Prejunctional antagonist potency [2] is reported as “Agonist”, the ED25 (Rattus norvegicus [3]) is reported as 0.8 µg/kg and the ED40 (Rattus norvegicus [11]) is reported as “Agonist”. The Prejunctional agonist potency [5] was 1, the DR2 (Rattus norvegicus [9]) was 0.0008 mg/kg and the Postjunctional agonist potency [6] was 6.
With COc1cccc2c1CC(C1=NCCN1)N2C (stereo not drawn) the Prejunctional agonist potency [5] was 0, the Prejunctional antagonist potency [8] was 0.27 and the Postjunctional agonist potency [6] was 0.62.
CCN1c2ccccc2CC1(C)C1=NCCN1 (stereo not drawn) was tested, and the Prejunctional agonist potency [5] was 0, the Prejunctional antagonist potency [8] was 0.1 and the Postjunctional agonist potency [6] was 0.03.
With CCC1(C2=NCCN2)Cc2ccccc2N1C (stereo not drawn) the Postjunctional antagonist potency [10] was < 0.012, the Prejunctional agonist potency [5] was 0 and the Prejunctional antagonist potency [8] was 0.005. For the same compound, the Postjunctional agonist potency [6] was 0.
For CN1c2cc(Cl)ccc2CC1C1=NCCN1 (stereo not drawn), the Prejunctional antagonist potency [2] was “Agonist”, the Prejunctional agonist potency [5] was 0.019 and the Postjunctional agonist potency [6] was 0.67.
CCN1c2ccc(Cl)cc2CC1C1=NCCN1 (stereo not drawn) was tested, and the ED25 (Rattus norvegicus [7]) was “Antagonist”, the ED40 (Rattus norvegicus [1]) was “Agonist” and the ED40 (Rattus norvegicus [4]) was 4.2 µg/kg. For the same compound, the Prejunctional agonist potency [5] was 0, the Prejunctional antagonist potency [8] was 8 and the DR2 (Rattus norvegicus [9]) was 0.0059 mg/kg. For the same compound, the Postjunctional agonist potency [6] was 5.
CN1c2cccc(O)c2CC1C1=NCCN1 (stereo not drawn) was tested, and the Prejunctional antagonist potency [2] was “Agonist”, the ED25 (Rattus norvegicus [3]) was 0.2 µg/kg and the ED40 (Rattus norvegicus [11]) was “Agonist”. It also gave an ED40 (Rattus norvegicus [4]) of 0.3 µg/kg, a Prejunctional agonist potency [5] of 0.16 and a Postjunctional agonist potency [6] of 6.7.
Work on c1ccc(COCCN2c3ccccc3CC2C2=NCCN2)cc1 (stereo not drawn) yielded a Postjunctional antagonist potency [10] of 18, a Prejunctional agonist potency [5] of 0 and a Prejunctional antagonist potency [8] of 0.05. For the same compound, the Postjunctional agonist potency [6] was 0.
